Results: publication PMC2223364 (The Journal of General Physiology, 1999)
“And” between values parts separate entries of the source, which are not always exact repeats. Identical values can stand only once. Like-named read-outs stand apart in the source and are kept apart here. Ends that are not written are not given here.

Legend:
[1] = molecular target: rat muscle maxi-KCa channel (large conductance Ca^2+-activated K^+ channel), intracellular site; assay: Single-channel substate kinetics of one Kunitz inhibitor; format: biochemical
In short: (§1)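 Single rat skeletal muscle maxi-KCa channels were taken from plasma membrane vesicles and fused into planar bilayers of 80% POPE/20% POPC. Recordings used symmetrical 50 mM KCl and 10 mM MOPS-KOH, pH 7.4. Internal CaCl2 was 200 μM, raised to 500 μM in some experiments to keep open probability >0.9. Holding was +30 mV at 20–23°C, with Ag/AgCl electrodes and agar-KCl bridges.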

[2] = molecular target: rat muscle maxi-KCa channel (large conductance Ca^2+-activated K^+ channel), intracellular site; assay: Ligand interaction of BPTI and DTX-I on single maxi-KCa channels, planar bilayer; format: biochemical
In short: as §1

[3] = molecular target: rat muscle maxi-KCa channel, intracellular sites (Rattus norvegicus, UniProt Q62976); assay: Ligand interaction of BP and DTX-I on single maxi-KCa channels, planar bilayer; format: biochemical
In short: as §1

[4] = system: maxi-KCa channel (external ChTX site); assay: Slow block by external charybdotoxin in absence and presence of internal DTX-I; format: biochemical, rat
[5] = molecular target: rat muscle maxi-KCa channel, internal pore (Rattus norvegicus, UniProt Q62976); assay: Single-channel block by ball peptide homologue; format: biochemical; conditions: for Kd: BP alone, +30 mV, 50 mM KCl, pH 7.4
In short: as §1

[6] = system: maxi-KCa channel (external TEA site); assay: Fast block by external TEA in absence and presence of internal DTX-I; format: biochemical, rat; conditions: 460 nM DTX-I; P = 0.1
In short: as §1

[7] = system: maxi-KCa channels; conditions: cited from earlier work
[8] = system: serine proteinases (chymotrypsin/trypsin family); conditions: BPTI and related Kunitz molecules; ref Dufton, 1985; Capasso et al., 1997; cited from earlier work
[9] = system: cyclic nucleotide–gated channels; conditions: ref Kramer et al., 1994; cited from earlier work
[10] = read-out: Kd (studied alone), abstract, one-site binding kinetics, unoccupied channel

Sequence of rat muscle maxi-KCa channel, internal pore (Q62976 whole entry): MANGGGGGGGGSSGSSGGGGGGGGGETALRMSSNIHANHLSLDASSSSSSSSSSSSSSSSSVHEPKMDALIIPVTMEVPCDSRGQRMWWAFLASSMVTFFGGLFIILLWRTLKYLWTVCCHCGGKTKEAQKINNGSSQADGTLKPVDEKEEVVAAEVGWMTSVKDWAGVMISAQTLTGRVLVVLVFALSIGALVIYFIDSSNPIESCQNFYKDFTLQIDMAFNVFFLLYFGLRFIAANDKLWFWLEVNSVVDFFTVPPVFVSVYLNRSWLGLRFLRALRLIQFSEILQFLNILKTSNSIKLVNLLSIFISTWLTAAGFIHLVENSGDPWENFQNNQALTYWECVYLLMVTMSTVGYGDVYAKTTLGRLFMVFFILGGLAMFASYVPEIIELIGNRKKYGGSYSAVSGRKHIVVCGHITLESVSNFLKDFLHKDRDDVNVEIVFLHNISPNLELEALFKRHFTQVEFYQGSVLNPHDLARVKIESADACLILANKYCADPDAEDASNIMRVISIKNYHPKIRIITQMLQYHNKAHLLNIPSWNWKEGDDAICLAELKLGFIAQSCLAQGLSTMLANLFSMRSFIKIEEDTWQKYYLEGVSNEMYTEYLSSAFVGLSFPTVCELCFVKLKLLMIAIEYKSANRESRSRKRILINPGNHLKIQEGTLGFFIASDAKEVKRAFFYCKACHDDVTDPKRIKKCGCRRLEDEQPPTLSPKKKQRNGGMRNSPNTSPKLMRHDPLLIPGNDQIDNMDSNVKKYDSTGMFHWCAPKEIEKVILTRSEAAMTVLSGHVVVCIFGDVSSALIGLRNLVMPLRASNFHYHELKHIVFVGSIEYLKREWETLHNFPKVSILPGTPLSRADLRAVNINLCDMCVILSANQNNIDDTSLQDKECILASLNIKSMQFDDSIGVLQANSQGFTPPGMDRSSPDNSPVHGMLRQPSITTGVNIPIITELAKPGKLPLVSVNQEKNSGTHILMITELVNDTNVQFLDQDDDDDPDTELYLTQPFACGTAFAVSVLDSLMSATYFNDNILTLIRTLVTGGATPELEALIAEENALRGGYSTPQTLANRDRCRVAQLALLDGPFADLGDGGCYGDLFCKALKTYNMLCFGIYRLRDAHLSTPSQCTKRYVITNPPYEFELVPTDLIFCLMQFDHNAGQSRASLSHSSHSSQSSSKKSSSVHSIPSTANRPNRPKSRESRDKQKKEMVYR
Sequence of rat muscle maxi-KCa channel, intracellular sites (Q62976 whole entry): as above

## dendrotoxin I (QPLRKLCILHRNPGRCYQKIPAFYYNQKKKQCEGFTWSGCGGNSNRFKTIEECRRTCIRK; ends and bridges not checked; cysteine pairing not given here; UniProt P00979 1-60, looked up) [DTX-I]
[1]; [10]
  Kd: 16.5 nM
[1]; read-out: equilibrium dissociation constant J1 = j−1/4j1 (DTX-I from SDTX), DTX-I, unoccupied channel, +30 mV, 50 mM KCl, pH 7.4
  Kd: 16.5 nM
[2]; read-out: equilibrium dissociation constant J2, DTX-I binding to BPTI-occupied channel, from slope of τBURST vs [BPTI], Eq. 7, 460 nM DTX-I, +30 mV, 50 mM KCl, pH 7.4
  Kd: 178 nM
[3]; read-out: equilibrium dissociation constant J3 (DTX-I from BBP/DTX), DTX-I binding to BP-blocked state, from τBP, Eq. 19, +30 mV, 50 mM KCl, pH 7.4
  Kd: 139 nM

## charybdotoxin [ChTX]
[4]; 460 nM internal DTX-I
  binding interaction of external ChTX with internal DTX-I: no detectable binding interaction
[4]; 460 nM internal DTX-I, +30 mV
  koff of ChTX, presence of DTX-I: 0.0350 ± 0.0003 s⁻¹
  kon of ChTX, presence of DTX-I: 2.89 ± 0.51 × 10^7 s^−1M^−1
[4]; external ChTX (10 nM), +30 mV
  koff of ChTX, absence of DTX-I: 0.0369 ± 0.0004 s⁻¹
  kon of ChTX, absence of DTX-I: 2.77 ± 0.42 × 10^7 s^−1M^−1
[4]; read-out: Kd of ChTX (koff/kon), absence of DTX-I, external ChTX (10 nM), +30 mV
  Kd: 1.33 ± 0.2 nM

## CC[N+](CC)(CC)CC [TEA, tetraethylammonium]
[5]; data not shown
  effect of internal TEA on BP association: decreases the association rate of BP homologue in a competitive fashion
[6]
  binding interaction of external TEA with internal DTX-I: no detectable binding interaction
[7]; Ba^2+ with BPTI, internal TEA with DTX-I, ref Lucchesi and Moczydlowski, 1991
  effect of BPTI or DTX-I on blocking affinity of internal blocker: not significantly affected
[7]; ref Toro et al., 1992
  inhibition of ball peptide block by TEA: inhibits ball peptide block of the maxi-KCa channel in a strictly competitive fashion

## bovine pancreatic trypsin inhibitor [BPTI]
[1]; 8 μM internal BPTI (1.0 at 0 μM), +30 mV
  probability of the channel residing in the fully open conductance state: ~0.15
[1]; BPTI alone, internal, 1-8 μM, +30 mV, symmetrical 50 mM KCl, 10 mM MOPS-KOH pH 7.4, 200 μM internal Ca2+, 20–23°C, mean of four τS means, single-exponential
  mean lifetime of BPTI-induced substate (τS): ~0.41 s and 0.411 ± 0.022 s
[1]; BPTI alone, internal, fit of τU to Eq. 2, +30 mV, 50 mM KCl, pH 7.4
  apparent association rate constant 4k1: 1.63 ± 0.07 × 10^6 s^−1M^−1
[1]; BPTI alone, internal, from τS (Eq. 1), ±SEM, +30 mV, 50 mM KCl, pH 7.4
  dissociation rate constant k−1: 2.43 ± 0.13 s⁻¹
[1]; BPTI, unoccupied channel, +30 mV, 50 mM KCl, pH 7.4
  equilibrium dissociation constant K1 (kinetic ratio k−1/4k1): 1.49 ± 0.10 µM and 1.49 µM
[1]; fit of PU vs [BPTI]
  Hill coefficient n: 1.0
[1]; ligand alone, internal, +30 mV
  substate current level: ~27 % of unitary current
[1]; [10]
  Kd: 1490 nM
[1]; words
  binding kinetics when studied alone: one-site binding kinetics
[2]; 8 μM BPTI, 460 nM DTX-I
  relief of the DTX substate: ~30%
[2]; BPTI titration at 460 nM DTX-I, measured
  slope of τBURST vs [BPTI]: 3.25 s/µM
[2]; BPTI titration, 460 nM DTX-I
  KApp for relief of normalized DTX-substate probability, best fit to Eq. 10: 17.8 µM and 17.8 ± 1.7 µM
[2]; DTX-occupied vs unoccupied channel
  decrease of BPTI affinity when DTX-I is bound (K2/K1): 11.7 fold and 11.7 ± 2.1 fold and ~11 fold
[2]; over 0–8 μM BPTI at 460 nM DTX-I
  increase in mean τS-DTX: 47%
[2]; read-out: Kd of BPTI when DTX-I is bound, abstract, DTX-occupied channel
  Kd: 17500 nM
[8]
  inhibition of chymotrypsin/trypsin family serine proteinases: potent inhibitors

## MAAVAVLYVLGKKRQHRKKQ [BP]
[5]; equilibrium dissociation constant B1 = b−1/b1 (BP from BBP), unoccupied channel, kinetic ratio
  Kd: 7.16 nM
[5]; equilibrium dissociation constant B1 from PU vs [BP] (Eq. 15), 4.5–6.5 h data pooled from three to seven single channels
  Kd: 8.85 nM
[5]; pH 7.4, read-out: bimolecular association rate constant b1 (BP to U)
  kon: 8.17e+07 M⁻¹ s⁻¹
[5]; pH 7.4, read-out: dissociation rate constant b−1 (BP from BBP)
  koff: 0.585 s⁻¹
[3]
  Kd: 57 nM
[3]; pH 7.4, read-out: association rate constant b2 (BP to SDTX)
  kon: 1.85e+06 M⁻¹ s⁻¹
[3]; read-out: dissociation rate constant b−2 (BP from BBP/DTX)
  koff: 0.105 s⁻¹

## Shaker ball peptide: 20-residue NH2 terminus of the Shaker K^+ channel of Drosophila that mediates rapid inactivation (MAAVAVLYVLGKKRQHRKKQ)
[7]; ref Foster et al., 1992, Toro et al.
  block of maxi-KCa channels: known to block maxi-KCa channels by a pore-occlusion mechanism
[9]
  block of cyclic nucleotide–gated channels: blocks other types of ion channels
